Rows were chosen to be rich in hits. Some 3.1% of all compounds tested hit in one or more screens of this group.
rRNA inh HTS = inhibitors of bacterial rRNA selective over humanized ribosomes | actives 1.6% (n = 350,000) | E. coli WT GFP vs humanized-ribosome RFP mutants, fluorescence, 24 h; stronger effect = lower value; DMSO median 0, no signal -100 | GFP signal change (wild-type ribosome), % (concentration not given with the values);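 active means significant combined selectivity score with lowered wild-type GFP, culture density cut under 30%, mutant RFP and density less affected; inactive means any of these conditions unmet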
E-sel inducer = E-selectin induction on HUVECs; P16581; HUVEC E-selectin immunofluorescence imaging; normalized: neutral wells 0, TNF-alpha wells 100; activation, % at 7.58 µM; actives 0.37% (n = 260,000);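 active means mean E-selectin-positive cell signal at least 10% of the positive control, reached in at least 60% of replicates, without over 20% cell loss; inconclusive means no rule given, readout overlaps actives, possibly toxicity-flagged; inactive means the rest, including those meeting only one limit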
Target sequence (P16581 whole entry, looked up): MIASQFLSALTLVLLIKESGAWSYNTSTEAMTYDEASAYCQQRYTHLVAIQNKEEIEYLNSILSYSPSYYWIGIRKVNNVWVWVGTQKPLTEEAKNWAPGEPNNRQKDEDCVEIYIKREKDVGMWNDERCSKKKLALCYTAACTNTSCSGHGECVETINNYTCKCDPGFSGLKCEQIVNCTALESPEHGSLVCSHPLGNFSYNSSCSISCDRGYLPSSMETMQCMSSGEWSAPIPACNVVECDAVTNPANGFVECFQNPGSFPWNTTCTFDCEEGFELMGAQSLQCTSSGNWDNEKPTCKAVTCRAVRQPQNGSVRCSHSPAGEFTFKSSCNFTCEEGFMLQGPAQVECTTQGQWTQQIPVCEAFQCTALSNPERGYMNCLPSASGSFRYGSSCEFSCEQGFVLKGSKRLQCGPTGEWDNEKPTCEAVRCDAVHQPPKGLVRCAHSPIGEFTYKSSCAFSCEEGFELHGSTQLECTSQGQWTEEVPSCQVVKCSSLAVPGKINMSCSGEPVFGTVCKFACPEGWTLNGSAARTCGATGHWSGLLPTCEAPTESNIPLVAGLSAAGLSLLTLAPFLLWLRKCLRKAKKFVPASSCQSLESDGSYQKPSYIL
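System: HUVEC, human umbilical vein endothelial cells; quantity: 3,000 cells/well; buffer or medium: EGM-2 medium, gelatin-coated wells; dosing: single-point compound dose; detection: immunofluorescence imaging; evaluation: % PE-positive cells; benchmarks: TNF-alpha, DMSO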
DENV2 CPE = DENV2-induced cell death inhibition; actives 1.7% (n = 350,000); CPE inhibition, % at 9.99 µM; AID 651640; DENV2-infected cells, cytopathic effect rescue, plate reader; in the data active means CPE inhibition above about 20%, passing the limit was not always enough; inconclusive means no clear call, values can overlap the other calls; tested in BHK-21 cells;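 further: 0% = median of neutral control wells and 100% = median of positive control wells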
Cneo AK release = Cryptococcus neoformans lysis via adenylate kinase release | AID 651654 | C. neoformans lysis, adenylate kinase release luminescence, 4 h; normalised: neutral wells 0, clomiphene wells 100 | actives 0.2% (n = 360,000) | lysis activity, % at 15 µM;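 active means mean lysis activity across replicates of at least 80%, whatever share of replicates individually reach that level; inactive means mean lysis activity below 80%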
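Test system: log-phase Cryptococcus neoformans yeast cells. Input: 5 × 10^6 yeast cells/mL. Medium: fresh YPD growth medium. Doses: single dose. Incubation: static 4 h at 37 °C with compound, 1 h detection. Measured by: luminescent adenylate kinase detection reagent. Read-out: signal increase indicating cell lysis. Benchmarks: Clomiphene.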
miR122 inh = miR-122 inhibition in Huh7 cells; actives 0.3% (n = 340,000); Huh7 miR-122 Renilla luciferase sensor, 48 h; neutral wells = 0, positive control = 100; activation (reporter increase), % at 12.5 µM; AID 602342;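 active means mean replicate activation score at least 90 and every replicate individually at or above 90; inconclusive means only one of the two criteria met; inactive means neither criterion met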;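 further: higher luciferase means less miR-122 activity so hits act as miR-122 inhibitors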
Starred values were filed as active, the others as inactive; u = inconclusive; x = no result given; ! = repeats disagree; [ ] = remark or other dose.

SMILES	rRNA inh HTS	E-sel inducer	DENV2 CPE	Cneo AK release	miR122 inh
COc1ccc(NC(=O)N(C)C[C@@H]2Oc3ccc(NC(=O)Cc4ccccc4)cc3CC(=O)N([C@@H](C)CO)C[C@@H]2C)cc1	-0.6	-5.8	3.1	-1.1	13.3[16.7 µM]
C[C@H]1CN([C@@H](C)CO)C(=O)c2cc(-c3ccccc3F)cnc2O[C@H]1CN(C)C(=O)C1CC1	0.4	0.1	-4.3	-2.3	-2.7[16.7 µM]
COc1ccc(-c2sc3cc4c(cc3c2C#Cc2cncn2C)OCO4)cc1	2.7	0.1	34.2*	0.3	9.5
CC(C)c1c(C(=O)N/N=C/c2c[nH]c3ccccc23)nnn1-c1nonc1N	-17.9*	x	15.8	-0.9	-8.1
O=S(=O)(c1cccc(F)c1)N1CCN(C(=S)NCC2CCCO2)CC1 (stereo not drawn)	7.6	-0.2	-7.5	0.5	x
Cc1ccccc1NC(=O)c1cc[n+]([O-])cc1	-3.2	41.3*	-1.2	x	-5.3
Cc1ccc2nc(C)c(C)nc2c1N	x	x	x	-3.9	113.3*
CCCCn1c(N)c(Sc2ccc(Cl)cc2)c(=O)[nH]c1=O	-20.9*	x	-5.4	-1.7	-10.1
CCCNC(=O)NC[C@@H]1[C@@H](c2ccc(C3=CCCC3)cc2)[C@H](CO)N1C(=O)CC	-0.7	0.2	-7.7	21.7	342.9*[16.7 µM]
Cc1ccc(NC(=O)Cn2c(CCC(=O)O)ccc2-c2ccc(Cl)cc2)cc1	-24.8*	x	5.3	-0.8	x
C/C=C/c1ccc([C@H]2[C@@H](CO)N3C(=O)CN(S(=O)(=O)c4cccc(F)c4)C[C@@H]23)cc1	-0.8	-0.7	43.1*	x	x
COc1ccc(NC(=O)N(C)C[C@H]2OCc3ccccc3-c3c(n(C)c4ccccc34)C(=O)N([C@@H](C)CO)C[C@@H]2C)cc1	-3.4	0.0	4.7	-2.3	x
CC(C)CC#Cc1ccc2c(c1)O[C@H](CN(C)Cc1ccncc1)[C@H](C)CN([C@@H](C)CO)S2(=O)=O	-4.9	107.8*	-0.1	-0.9	-13.3[16.7 µM]
N#C[C@H]1[C@@H](c2ccc(-c3ccccc3F)cc2)[C@@H](CO)N1C(=O)C1CC1	0.0	-0.2	-5.5	1.1	x
C[C@H]1CN([C@@H](C)CO)S(=O)(=O)c2ccc(/C=C/c3ccccc3)cc2O[C@@H]1CN(C)Cc1cncnc1	-23.4	-0.1	1.9	-4.8	17.2[16.7 µM]
Cc1nnn(-c2nonc2N)c1C(=O)NNC(=O)c1ccc(Cl)c(Cl)c1	-26.1*	5.0	-5.4	x	x
Cc1nc2ccccn2c1C(=O)CSc1ccccc1	-36.8*	x	6.2	x	x
CCOC(=O)C1CCN(C(=O)c2cc3c(=O)n4cccc(C)c4nc3s2)CC1	-18.6*	x	u	-0.4	x
Cc1ccc(S(=O)(=O)N(CC(=O)NCc2ccccc2Cl)C(=O)N2CCN(C)CC2)cc1	11.4	-0.1	-4.0	x	-9.7
O=C(NCC1CC1)[C@H]1[C@H](CO)[C@H]2Cn3c(ccc(-c4cccnc4)c3=O)[C@@H]1N2C(=O)C1CCCC1	2.2	0.1	3.0	x	x
CN1CCC(=C2c3ccccc3C=Cc3ccccc32)CC1	-8.0	0.1	0.5	1.5	3.0
Brc1ccc(-n2cnc(-c3ccccc3)c2)cc1	-14.6*	0.4	-6.1	-4.5	10.5
FC(F)(F)c1ccnc(Sc2n[nH]c(C(F)(F)F)n2)c1	-24.8*	x	-6.2	x	x
CCC(=O)N1CC2(C1)[C@@H](c1ccccc1)[C@@H](CO)N2Cc1cc(F)ccc1F	-1.6	-0.2	-9.8	x	x
COc1ccc(Cl)cc1NC(=S)N(Cc1cccnc1)Cc1ccco1	-24.1*	2.4	-6.3	x	x
SMILES	rRNA inh HTS	E-sel inducer	DENV2 CPE	Cneo AK release	miR122 inh
Cc1ccc(/C=C/C(=O)O)cc1S(=O)(=O)N1CCc2ccccc21	-32.4*	-0.4	8.9	1.5	x
COC(=O)[C@]12CCCCC=C1N(Cc1cccc3ccccc13)C(=O)[C@H](CC(=O)NCCC(C)C)C2	4.2	0.0	109.3*	x	x
COc1cc(C2Nc3ccccc3C(=O)N2c2ccccc2)c(Br)cc1OCC(=O)O (stereo not drawn)	x	0.1	x	-1.1	-2.4
CCC(=O)N1CC[C@@H]2[C@H]1c1cc(C#Cc3cccc(F)c3)ccc1N(C)[C@H]2CO	6.0	0.9	127.1*	13.6	4.5[16.7 µM]
CN1C(=O)c2cc(NC(=O)c3cncs3)ccc2OC[C@H]2O[C@@H](CC(=O)NCC3CC3)CC[C@@H]21	1.1	x	x	x	x
COC(=O)C[C@@H]1C[C@@H]2c3cc(NC(=O)Nc4ccc(OC)cc4)ccc3O[C@@H]2[C@H](CO)O1	-3.5	1.2	5.7	0.3	4.0[16.7 µM]
COc1cccc(NC(=O)C[C@H]2CC[C@H]3[C@H](COc4ccc(NC(=O)C5CCOCC5)cc4C(=O)N3C)O2)c1	0.0	0.0	-3.9	0.5	11.7[16.7 µM]
COc1ccc(NC(=O)C(OC(=O)c2cnc(C)cn2)c2ccccc2)cc1Cl (stereo not drawn)	5.9	x	74.5*	x	34.5
COc1ccc(C2=NO[C@@H]3C(=O)N(c4ccc(C)cc4C)C(=O)[C@H]23)cc1OC	x	x	x	-0.9	1.5
COc1cc(OC)c(C=CC(=O)c2ccccc2O)c(OC)c1	8.6	0.2	2.7	-0.9	7.4
C[C@@H]1CCCCO[C@H](CN(C)C(=O)CCC(F)(F)F)[C@H](C)CN([C@@H](C)CO)C(=O)c2cc(NC(=O)Nc3ccc4c(c3)OCO4)ccc2O1	-3.6	1.0	26.1*	1.7	-3.0[16.7 µM]
COc1ccc(C(C)=O)cc1CSc1nnc(Nc2ccc(C)cc2)s1	-22.5	x	47.4*	1.1	24.0
CC(C)c1cn(CC[C@@H]2CC[C@H](NC(=O)C3CCOCC3)[C@H](CO)O2)nn1	2.5	3.3	30.8*	x	x
COCC#Cc1cnc2c(c1)C(=O)N([C@@H](C)CO)C[C@@H](C)[C@@H](CN(C)C(=O)C1CC1)O2	4.0	-0.1	8.9	86.6*	16.8[16.7 µM]
CSc1ccc(/C=C/C(=O)OCC(=O)N2CCN(S(=O)(=O)c3ccc(C)cc3C)CC2)cc1	1.1	x	24.7*	-1.1	-4.1
Cc1cc(OCCCCOc2ccc(S(N)(=O)=O)c(C)c2)ccc1S(N)(=O)=O	-18.8*	0.3	-1.0	1.4	13.9
C[C@@H]1CN([C@@H](C)CO)C(=O)Cc2cc(NC(=O)Nc3cccc4ccccc34)ccc2O[C@@H]1CN(C)Cc1ccc(C(=O)O)cc1	-5.1	0.0	48.9*	114.7*	5.8[16.7 µM]
COc1ccc(-c2ccc3c(c2)[C@H]2[C@H](CCN2S(=O)(=O)c2ccc(OC)cc2)[C@H](CO)N3)cc1	4.4	1.6	54.4*	44.0	-0.1[16.7 µM]
CCN(CC)C(=O)c1[nH]cnc1C(=O)Nc1cccc(C)c1	-3.4	1.5	-4.0	1.3	2.5

High-throughput results (PubChem)
